H9c2 protect – cardioprotection against H2O2-induced cell death, primary screen, uHTS, H9c2 cells, ATPLite luminescence; protection from H2O2 cell death, % at 20 µM; AID 588492, 2011; 0.63% of 360,000 active; H9c2 cardiomyocytes, H2O2 injury protection, 2 h;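 active = compounds giving at least 50% protection of heart cells from peroxide-induced death in the single-dose screen, raw or plate-pattern-corrected value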
DAGLB inhibitor – DAGLB lipase inhibitors, primary screen, biochemical, fluorescence, HTS; HEK293T DAGLB membrane lysate, EnzChek fluorogenic substrate; inhibition, % at 5.17 µM; AID 504411, 2011; 0.059% of 340,000 active; in the data active = inhibition above about 34%
TAG inh – inhibitors of triacylglycerol accumulation, primary screen, cell-based, uHTS, fluorescence, H9c2; H9c2 cells, Nile Red lipid (TAG) fluorescence; cells loaded with 200 µM oleic acid; inhibition, % at 12.5 µM; 0.66% of 230,000 active; AID 651582, 2012;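 active = pattern-corrected inhibition of lipid staining of at least 50% with the nuclear-stain viability signal not falling by more than 50%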
DDE Tn6 FP inh – inhibitors of Tn6 peptide binding to fibrin DD(E), primary screen, biochemical, fluorescence polarization, human fibrin, Tn6 probe; 0.21% of 370,000 active; Fibrin DD(E) TRITC-Tn6 fluorescence polarization displacement; inhibition, % at 8.3 µM; Fibrinogen beta chain (Homo sapiens), P02675;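 active = inhibition above a per-campaign cutoff: mean of compounds within control limits plus 3 SD, cut at about 15% in these data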
Target sequence (P02675 whole entry, looked up): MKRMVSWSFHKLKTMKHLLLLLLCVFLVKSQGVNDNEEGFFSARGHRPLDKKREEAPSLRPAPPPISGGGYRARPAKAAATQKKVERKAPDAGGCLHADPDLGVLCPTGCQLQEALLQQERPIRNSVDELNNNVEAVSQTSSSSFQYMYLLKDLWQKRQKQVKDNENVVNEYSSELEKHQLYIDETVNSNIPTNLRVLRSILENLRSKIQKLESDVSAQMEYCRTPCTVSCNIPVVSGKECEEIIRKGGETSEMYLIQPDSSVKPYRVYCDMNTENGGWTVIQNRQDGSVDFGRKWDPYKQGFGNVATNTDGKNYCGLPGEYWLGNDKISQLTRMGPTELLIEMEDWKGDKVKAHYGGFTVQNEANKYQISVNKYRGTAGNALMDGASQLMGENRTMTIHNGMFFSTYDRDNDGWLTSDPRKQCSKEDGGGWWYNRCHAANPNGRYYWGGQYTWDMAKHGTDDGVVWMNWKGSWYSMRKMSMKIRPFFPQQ
MT1-MMP act inh – blockers of MT1-MMP proenzyme processing, primary screen, HT1080 RFP-PRO-GFP cells, GFP/RFP fluorescence; Matrix metalloproteinase-14 (Homo sapiens), P50281; AID 651647, 2012; 0.061% of 360,000 active; GFP/RFP ratio fluorescence, overnight; percent of plate control window, DMSO zero; GFP/RFP ratio change, % at 20 µM;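 active = GFP/RFP ratio change of at least 30% with cell ATP level not reduced by more than half and red fluorescence within 50% of control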
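Material: RFP-PRO-GFP reporter HT1080 cells. Dosing: single-point 20 µM compound, 1% DMSO. Controls: DMSO and RFP-L50D-GFP cell wells. Timing: cells overnight before dosing, compound overnight, 37 °C, 5% CO2. Measure: GFP/RFP fluorescence ratio.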
DDE Tn7 FP inh – inhibitors of Tn7 peptide binding to fibrin DD(E), primary screen, biochemical, fluorescence polarization, human fibrin, Tn7 probe. Fibrinogen beta chain (Homo sapiens), P02675. FP displacement of FITC-Tn7 peptide from fibrin DD(E); 0% = median of compound wells per plate. inhibition, % at 8.3 µM. 0.13% of 370,000 active. AID 720508, 2013;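 active = inhibition above the mean of compounds falling within the control limits plus 3 SD of them, cut at about 14% in these data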
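Assay system: human fibrin DD(E) protein / Input: 2 µM fibrin DD(E) / Benchmarks: high control of 10 µM Aha-Tn7 peptide / Measured by: fluorescence polarization of the labelled Tn7 tracer / Medium: Tris buffer with calcium and detergent, pH 7.8 / Timing: 10 min compound pre-incubation, 3 h probe incubation at room temperature / Repeats: one replicate per compound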
DDE Tn6 FP ctr – counter-screen hit for Tn6 peptide-fibrin DD(E) binding disruption | shares compounds with DDE Tn6 FP inh | TRITC-Tn6 fluorescence polarization displacement; 0% = median of compound wells, not DMSO | inhibition, % at 8.3 µM | 2% of 680 active | AID 720621;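 active = inhibition above the mean of test compounds lying between the control limits plus 3 SD of those, cut at about 14% in these data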
DDE Tn6 confirm – inhibitors of Tn6 peptide binding to fibrin DD(E), confirmation, biochemical, fluorescence polarization, human fibrin, Tn6 probe | shares compounds with DDE Tn6 FP inh | FP displacement of TRITC-Tn6 peptide from DD(E); 0% = per-plate median of test wells | inhibition, % at 8.3 µM | 10% of 680 active | AID 720631, 2013;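 active = inhibition above the mean of compounds lying within the control limits plus 3 SD, cut at about 16% in these data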
Large screens that a line does not name were inactive (follow-up assays come after a bar, where shown). Sampled rows, rich in hits. Any-hit rate of the full collection: about 1.4%.

CN(C)c1ccc(/C=C/c2cc[n+](C)c3ccccc23)cc1	DDE Tn6 FP inh 30 | DDE Tn6 FP ctr inactive | DDE Tn6 confirm inactive
CCC(C#N)(CC)P(=S)(c1ccccc1)c1ccccc1	DDE Tn6 FP inh 16 | DDE Tn6 FP ctr inactive | DDE Tn6 confirm inactive
C[C@]12CCC3C(CC[C@H]4C[C@@H](O)CC[C@]34C)C1C[C@@H](O)[C@]2(C)O (some centres undefined)	none
C[C@]12CCC3C(CC[C@H]4C[C@@H](O)CC[C@]34C)C1CC[C@@]2(O)C(F)(F)F (some centres undefined)	DDE Tn6 FP inh 16 (no result: DAGLB inhibitor) | DDE Tn6 FP ctr inactive | DDE Tn6 confirm inactive
S=P(c1ccccc1)(c1ccccc1)c1cnc2ccccn12	none (no result: H9c2 protect, DAGLB inhibitor, TAG inh, MT1-MMP act inh)
Cc1ccc(/C=C2\C(=O)NC(=S)N(c3ccccc3F)C2=O)s1	DDE Tn6 FP inh 20 (no result: TAG inh) | DDE Tn6 FP ctr inactive | DDE Tn6 confirm inactive
Clc1cc(Cl)cc(CN2Cc3cc(Br)ccc3-n3nncc3C2)c1	none (no result: H9c2 protect, DAGLB inhibitor, TAG inh, MT1-MMP act inh)
Cc1cccc(N=Cc2c(O)n(C)c(=O)n(C)c2=O)c1	none (no result: TAG inh)

Source: PubChem
